Results on 8 compounds are retold here after ChEMBL document CHEMBL1125607, “Novel gonadotropin-releasing hormone antagonists: peptides incorporating modified N omega-cyanoguanidino moieties” (J Med Chem, 1991).

Values after ≈ are worked out from the molar mass of the structure shown. Active and inactive are the calls of the source. The rule behind the calls is not given here.

For test [1], the target named is Gonadotropin-releasing hormone receptor (Rattus norvegicus) (UniProt P30969). Kind of test: Antagonist potency at GnRH receptor relative to a standard ([Ac-delta3Pro, DFpa2, DTrp3,6]GnRH).
The test system of test [2] is Rattus norvegicus. Briefly: Potency (10 mg/rat) using anti-ovulatory assay, expressed as rat ovulating/total number of treated rats measured after sc administration; 4/4. Type of test: functional, organism-based.
The subject of test [3] is Rattus norvegicus. Kind of test: Potency (2.5 mg/rat) using anti-ovulatory assay, expressed as rat ovulating/total number of treated rats measured after sc administration; 7/9. Type of test: functional, organism-based.
Test [4] concerns Rattus norvegicus. Kind of test: Potency (1 mg/rat) using anti-ovulatory assay, expressed as rat ovulating/total number of treated rats measured after sc administration; 5/8. The format is functional, organism-based.
Test [5] has as its target T1, Gonadotropin-releasing hormone receptor (Rattus norvegicus, UniProt P30969).
T1 sequence (P30969 whole entry): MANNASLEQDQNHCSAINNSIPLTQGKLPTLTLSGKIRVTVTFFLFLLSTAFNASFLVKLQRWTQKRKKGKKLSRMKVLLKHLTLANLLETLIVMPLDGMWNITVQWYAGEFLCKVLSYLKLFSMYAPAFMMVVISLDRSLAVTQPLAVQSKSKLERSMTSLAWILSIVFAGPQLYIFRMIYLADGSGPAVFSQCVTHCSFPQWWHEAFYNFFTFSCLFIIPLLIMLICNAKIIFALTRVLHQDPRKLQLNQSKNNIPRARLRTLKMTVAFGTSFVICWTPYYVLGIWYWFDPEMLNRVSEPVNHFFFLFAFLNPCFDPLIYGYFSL
Briefly: In vitro binding affinity of Gonadotropin-releasing hormone antagonist was measured in rat pituitary cell membranes. Also on record: species or system Pituitary gland cell, Membrane. Put shortly: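 Displacement binding on pituitary cell membranes with [DAla6,NMe-Leu7,Pro9-NHEt]GnRH as standard; analogue KD values calculated from potencies relative to that standard derived from displacement data.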

Test [6] has as its system Rattus norvegicus. Briefly: Potency (2.5 mg/rat) using anti-ovulatory assay, expressed as rat ovulating/total number of treated rats measured after sc administration; 0/8. Type of test: functional, organism-based.
Test [7] relates to Rattus norvegicus. Kind of test: Potency (5 mg/rat) using anti-ovulatory assay, expressed as rat ovulating/total number of treated rats measured after sc administration; 2/5. Type of test: functional, organism-based.
The species entered for test [8] is Rattus norvegicus. Briefly: In vitro histamine release by rat mast cells. Particulars: read-out: ED50 (the source's name).
Test [9] concerns Rattus norvegicus. Kind of test: Potency (10 mg/rat) using anti-ovulatory assay, expressed as rat ovulating/total number of treated rats measured after sc administration; 0/6. Type of test: functional, organism-based.
The subject of test [10] is Rattus norvegicus. Kind of test: Potency (2.5 mg/rat) using anti-ovulatory assay, expressed as rat ovulating/total number of treated rats measured after sc administration; 7/7. Type of test: functional, organism-based.
In test [11] the test system is Rattus norvegicus. Kind of test: Potency (5 mg/rat) using anti-ovulatory assay, expressed as rat ovulating/total number of treated rats measured after sc administration; 0/7. The format is functional, organism-based.
Test [12] has as its system Rattus norvegicus. Kind of test: Potency (5 mg/rat) using anti-ovulatory assay, expressed as rat ovulating/total number of treated rats measured after sc administration; 1/6. The format is functional, organism-based.
Test [13] deals with Rattus norvegicus. Kind of test: Potency (2.5 mg/rat) using anti-ovulatory assay, expressed as rat ovulating/total number of treated rats measured after sc administration; 5/6. The format is functional, organism-based.
For test [14], the system named is Rattus norvegicus. Kind of test: Potency (1 mg/rat) using anti-ovulatory assay, expressed as rat ovulating/total number of treated rats measured after sc administration; 6/6. Type of test: functional, organism-based.
Test [15] deals with Rattus norvegicus. Kind of test: Potency (2.5 mg/rat) using anti-ovulatory assay, expressed as rat ovulating/total number of treated rats measured after sc administration; 1/8. The format is functional, organism-based.
Test [16] has as its system Rattus norvegicus. Briefly: Potency (2.5 mg/rat) using anti-ovulatory assay, expressed as rat ovulating/total number of treated rats measured after sc administration; 5/9. Type of test: functional, organism-based.

Regarding `CC(C)C[C@H](NC(=O)[C@@H](Cc1cccnc1)NC(=O)[C@H](Cc1ccc(O)cc1)NC(=O)[C@H](CO)NC(=O)[C@H](Cc1ccc(Nc2n[nH]c(N)n2)cc1)NC(=O)[C@H](Cc1c[nH]cn1)NC(=O)[C@@H]1CCC(=O)N1)C(=O)N[C@@H](CCCCNC(C)C)C(=O)N1CCC[C@H]1C(=O)N[C@H](C)C(N)=O`, the Relative potency in [1] stood at 0.06. Moreover, in [2], the outcome was inactive.

In test [1], `CC(C)C[C@H](NC(=O)[C@@H](CCCC/N=C(\NC#N)NC1CCCCC1)NC(=O)[C@H](CCCC/N=C(\NC#N)NC1CCCCC1)NC(=O)[C@H](CO)NC(=O)[C@H](Cc1c[nH]c2ccccc12)NC(=O)[C@H](Cc1c[nH]cn1)NC(=O)[C@@H]1CCC(=O)N1)C(=O)N[C@@H](CCCCNC(C)C)C(=O)N1CCC[C@H]1C(=O)N[C@H](C)C(N)=O` gave a Relative potency of 0.42. Further, the outcome in test [3] was inactive.

For `CCCC/N=C(\NC#N)NCCC[C@H](NC(=O)[C@H](CO)NC(=O)[C@H](Cc1c[nH]c2ccccc12)NC(=O)[C@H](Cc1c[nH]cn1)NC(=O)[C@@H]1CCC(=O)N1)C(=O)N[C@H](CCCN/C(=N/CCCC)NC#N)C(=O)N[C@@H](CC(C)C)C(=O)N[C@@H](CCCCNC(C)C)C(=O)N1CCC[C@H]1C(=O)N[C@H](C)C(N)=O`, in test [4], the Activity entry was “Weak activity”. Besides, the Relative potency in [1] came to 1. Further, the equilibrium dissociation constant (Kd) in test [5] was 2.1 nM. The outcome in test [6] was Active.

The compound `CC(C)C[C@H](NC(=O)[C@@H](CCCN=C(N)N)NC(=O)[C@H](Cc1ccc(O)cc1)NC(=O)[C@H](CO)NC(=O)[C@@H](CCCCNc1n[nH]c(N)n1)NC(=O)[C@H](Cc1c[nH]cn1)NC(=O)[C@@H]1CCC(=O)N1)C(=O)N[C@@H](CCCCNC(C)C)C(=O)N1CCC[C@H]1C(=O)N[C@H](C)C(N)=O` had a Relative potency in [1] of 0.3. Moreover, the Activity entry in test [7] is “Weak activity”. Besides, the EC50 in test [8] amounted to 9.5 µg/mL (≈ 7.12 µM). For the same compound, the result in test [9] was Active.

In the case of `CCCC/N=C(/NCCCC[C@H](NC(=O)[C@H](CC(C)C)NC(=O)[C@@H](CCCCNC(=O)c1cccnc1)NC(=O)[C@H](CCCCNC(=O)c1cccnc1)NC(=O)[C@H](CO)NC(=O)[C@H](Cc1c[nH]c2ccccc12)NC(=O)[C@H](Cc1c[nH]cn1)NC(=O)[C@@H]1CCC(=O)N1)C(=O)N1CCC[C@H]1C(=O)N[C@H](C)C(N)=O)NC(N)=O`, binding in test [5] was characterised by a dissociation constant (Kd) of 0.11 nM. In [10], the result was inactive. Also, in [11], the result was Active.

Regarding `CCCC/N=C(\NC#N)NCCCC[C@H](NC(=O)[C@H](CC(C)C)NC(=O)[C@@H](CCCN=C(N)N)NC(=O)[C@H](Cc1ccc(O)cc1)NC(=O)[C@H](CO)NC(=O)[C@@H](Cc1cccnc1)NC(=O)[C@H](Cc1c[nH]cn1)NC(=O)[C@@H]1CCC(=O)N1)C(=O)N1CCC[C@H]1C(=O)N[C@H](C)C(N)=O`, in test [1], the Relative potency is 1.2. The compound further came in with a Kd in test [5] (pituitary gland cell) of 1 nM. Moreover, the EC50 in [8] is 3.5 µg/mL (≈ 2.59 µM). Further, the result in [12] was Active. The outcome in test [13] was inactive.

In test [1], `CC(C)C[C@H](NC(=O)[C@@H](CCCCNc1n[nH]c(N)n1)NC(=O)[C@H](Cc1ccc(O)cc1)NC(=O)[C@H](CO)NC(=O)[C@H](CCCCNc1n[nH]c(N)n1)NC(=O)[C@H](Cc1c[nH]cn1)NC(=O)[C@@H]1CCC(=O)N1)C(=O)N[C@@H](CCCCNC(C)C)C(=O)N1CCC[C@H]1C(=O)N[C@H](C)C(N)=O` returned a Relative potency of 0.6. Also, in test [14], the result was inactive. The outcome in [15] was Active.

As to `CCCC/N=C(\NC#N)NCCCC[C@H](NC(=O)[C@H](Cc1c[nH]cn1)NC(=O)[C@@H]1CCC(=O)N1)C(=O)N[C@@H](CO)C(=O)N[C@@H](Cc1ccc(O)cc1)C(=O)N[C@H](CCCCN/C(=N/CCCC)NC#N)C(=O)N[C@@H](CC(C)C)C(=O)N[C@@H](CCCCNC(C)C)C(=O)N1CCC[C@H]1C(=O)N[C@H](C)C(N)=O`, in test [1], the Relative potency came out at 1.4. For the same compound, the Activity entry in [16] was “Weak activity”.
